Here are results for eleven compounds from ChEMBL document CHEMBL1287654, “Anticancer activity of N-bis(trifluoromethyl)alkyl-N'-(polychlorophenyl) and N'-(1,2,4-triazolyl) ureas” (2010).

Common to all, as to assay type: functional
The test system of one assay is NCI-H460. In words: Growth inhibition of human NCI-H460 cells assessed as cell growth at 100 uM after 48 hrs by sulforhodamine B assay relative to control. The following applies: NCI-H460, 48 h, read-out: Activity. In outline:
(§1)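 One-dose pre-test on MCF7, NCI-H460 and SF-268. Cells were inoculated and pre-incubated on a microtiter plate, then given a single 10^-4 M dose and incubated 48 h. Growth was read spectrophotometrically and expressed as percent of untreated control cells; negative values indicate cell kill.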

The test system of assay [1] is MCF7. In words: Growth inhibition of human MCF7 cells assessed as cell growth at 100 uM after 48 hrs by sulforhodamine B assay relative to control. As to conditions: MCF7, 48 h, read-out: Activity. The method, boiled down: as §1
Assay [2] relates to SF-268. In words: Growth inhibition of human SF268 cells assessed as cell growth at 100 uM after 48 hrs by sulforhodamine B assay relative to control. The following applies: SF-268, 48 h, read-out: Activity. In outline: as §1
(In general: Sulforhodamine B stains cellular protein and so reports cell mass.)

The test system of a further assay is A549. In words: Growth inhibition of human A549 cells after 48 hrs by sulforhodamine B assay. As to conditions: A549, 48 h. In outline: (§2)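 NCI 60-cell-line main test over a five-log dose range. GI50 is the molar concentration giving half-growth inhibition, reported as log molar. Subpanel values are median GI50 across that subpanel's lines. Where 50% inhibition was not reached within the tested interval, the highest tested concentration was used.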

A further assay relates to NCI-H226. In words: Growth inhibition of human NCI-H226 cells after 48 hrs by sulforhodamine B assay. As to conditions: NCI-H226, 48 h. In outline:
as §2

A further assay deals with SK-MEL-2. As to the kind of experiment: Growth inhibition of human SK-MEL-2 cells after 48 hrs by sulforhodamine B assay. As to conditions: SK-MEL-2, 48 h. The method, boiled down:
as §2

Another assay has as its system UACC-257. As to the kind of experiment: Growth inhibition of human UACC257 cells after 48 hrs by sulforhodamine B assay. The following applies: UACC-257, 48 h. The method, boiled down:
(§3)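 NCI 60-cell-line main screen across nine tumor types, with five log dose range per compound. GI50 is the molar concentration giving half growth inhibition, reported as the log of the molar concentration that inhibits 50% net cell growth.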

For the next assay, the system named is 786-0. In words: Growth inhibition of human 786-0 cells after 48 hrs by sulforhodamine B assay. As to conditions: 786-0, 48 h. The method, boiled down:
as §2

Assay [3] relates to MCF7. As to the kind of experiment: Growth inhibition of human MCF7 cells after 48 hrs by sulforhodamine B assay. The following applies: MCF7, 48 h. In outline:
as §2

For the next assay, the system named is MDA-MB-435. In words: Growth inhibition of human MDA-MB-435 cells after 48 hrs by sulforhodamine B assay. As to conditions: MDA-MB-435, 48 h. The method, boiled down:
as §2

A short description of assay [4]: Growth inhibition of human leukemia cell after 48 hrs by sulforhodamine B assay. In outline:
(§4)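 Subpanel median growth inhibitory concentration: the average sensitivity of each tumor-type subpanel of the NCI 60-cell-line panel, derived from per-cell-line GI50 values. GI50 values came from a five log dose range and are expressed as log molar concentration for 50% net growth inhibition.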

Assay [5] is described as follows: Growth inhibition of human non-small lung cancer cell after 48 hrs by sulforhodamine B assay. As to conditions: Cancer cell lines. In outline: as §4
Assay [6] in a line: Growth inhibition of human colon cancer cell after 48 hrs by sulforhodamine B assay. The following applies: Cancer cell lines. The method, boiled down:
as §4

Assay [7] in a line: Growth inhibition of human CNS cancer cell after 48 hrs by sulforhodamine B assay. The following applies: Cancer cell lines. In outline:
as §2

Assay [8] is described as follows: Growth inhibition of human melanoma cell after 48 hrs by sulforhodamine B assay. In outline: as §4
Assay [9] is described as follows: Growth inhibition of human ovarian cancer cell after 48 hrs by sulforhodamine B assay. As to conditions: Cancer cell lines. The method, boiled down: as §4
The nature of assay [10]: Growth inhibition of human renal cancer cell after 48 hrs by sulforhodamine B assay. The following applies: Cancer cell lines. In outline: as §4
The nature of assay [11]: Growth inhibition of human prostate cancer cell after 48 hrs by sulforhodamine B assay. The following applies: Cancer cell lines. The method, boiled down: as §4
A short description of assay [12]: Growth inhibition of human breast cancer cell after 48 hrs by sulforhodamine B assay. The following applies: Cancer cell lines. The method, boiled down:
as §4

The next assay relates to HOP-62. As to the kind of experiment: Growth inhibition of human HOP62 cells after 48 hrs by sulforhodamine B assay. The following applies: HOP-62, 48 h. In outline:
as §2

The subject of another assay is HCT-15. In words: Growth inhibition of human HCT15 cells after 48 hrs by sulforhodamine B assay. As to conditions: HCT-15, 48 h. The method, boiled down:
as §2

The next assay concerns UACC-62. As to the kind of experiment: Growth inhibition of human UACC62 cells after 48 hrs by sulforhodamine B assay. As to conditions: UACC-62, 48 h. The method, boiled down:
as §3

The next assay deals with A498. In words: Growth inhibition of human A498 cells after 48 hrs by sulforhodamine B assay. The following applies: A498, 48 h. The method, boiled down: as §2
For a further assay, the system named is NCI/ADR-RES. In words: Growth inhibition of human NCI/ADR-RES cells after 48 hrs by sulforhodamine B assay. The method, boiled down: as §2
The next assay deals with BT-549. As to the kind of experiment: Growth inhibition of human BT549 cells after 48 hrs by sulforhodamine B assay. The following applies: BT-549, 48 h. In outline:
as §2

In the next assay the test system is COLO 205. In words: Growth inhibition of human COLO205 cells after 48 hrs by sulforhodamine B assay. As to conditions: COLO 205, 48 h. In outline:
as §2

Assay [13] relates to SF-268. In words: Growth inhibition of human SF268 cells after 48 hrs by sulforhodamine B assay. The following applies: SF-268, 48 h. In outline:
as §2

In a further assay the test system is SF-539. As to the kind of experiment: Growth inhibition of human SF539 cells after 48 hrs by sulforhodamine B assay. As to conditions: SF-539, 48 h. The method, boiled down:
as §2

The subject of the next assay is SNB-75. As to the kind of experiment: Growth inhibition of human SNB75 cells after 48 hrs by sulforhodamine B assay. The following applies: SNB-75, 48 h. In outline: as §3
The test system of a further assay is OVCAR-3. In words: Growth inhibition of human OVCAR-3 cells after 48 hrs by sulforhodamine B assay. As to conditions: OVCAR-3, 48 h. In outline:
as §2

Another assay has as its system SN12C. In words: Growth inhibition of human SN12C cells after 48 hrs by sulforhodamine B assay. In outline: as §3

The GI50 is the concentration giving 50% growth inhibition. Low values mean greater sensitivity of the cells, high ones lower sensitivity of the cells.

SMILES strings stand for the structures.

`CCC(NC(=O)Nc1c(Cl)cccc1Cl)(C(F)(F)F)C(F)(F)F`: the growth at 100 µM in the assay with NCI-H460 is 79%; with MCF7 [1], 75%; with SF-268 [2], 101%.
For the compound `CCC(NC(=O)Nc1nc2ccccc2s1)(C(F)(F)F)C(F)(F)F`, the GI50 was 15.8 µM with A549; 15.8 µM in the assay with NCI-H226; 15.8 µM in the assay on SK-MEL-2; 20 µM in the assay with UACC-257; 20 µM with 786-0; 15.8 µM with MCF7 [3]. For the same compound, the GI50 with MDA-MB-435 was 20 µM; in [4] it was 22.9 µM; in assay [5], 18.6 µM; in assay [6], 18.6 µM; in assay [7], 11.7 µM; in assay [8], 17.4 µM. Besides, the GI50 is 17.8 µM in [9], 15.1 µM in assay [10], 18.2 µM in [11] and 18.2 µM in assay [12].
In the case of `CCC(NC(=O)Nn1cnnc1)(C(F)(F)F)C(F)(F)F`, the results for the growth at 100 µM in the assay on NCI-H460, in the assay on MCF7 [1] and with SF-268 [2] were 94%, 84% and 105%, respectively.
`CCC(NC(=O)Nc1c(Cl)cc(Cl)cc1Cl)(C(F)(F)F)C(F)(F)F`: the figures for the growth at 100 µM in the assay with NCI-H460, in the assay with MCF7 [1] and with SF-268 [2] were 81%, 88% and 98%, respectively.
With `CC(NC(=O)Nc1nc2ccccc2s1)(C(F)(F)F)C(F)(F)F`, the GI50 in the assay on HOP-62 is 31.6 µM; with HCT-15, above 100 µM; in the assay with UACC-62, above 100 µM; with A498 it was 100 µM; in the assay on NCI/ADR-RES, above 100 µM; in the assay on BT-549, above 100 µM. Moreover, the GI50 is 21.9 µM in assay [4]; 33.9 µM in assay [5]; 42.7 µM in assay [6]; 25.7 µM in assay [7]; 42.7 µM in [8]; 39.8 µM in assay [9]. The GI50 in assay [10] is 28.2 µM; in assay [11], 56.2 µM; in [12] it was 50.1 µM.
For the compound `CC(NC(=O)Nc1c(Cl)cccc1Cl)(C(F)(F)F)C(F)(F)F`, the growth at 100 µM with NCI-H460 was 85%; in the assay with MCF7 [1], 82%; in the assay on SF-268 [2], 84%.
`CC(NC(=O)Nc1c(Cl)cc(Cl)cc1Cl)(C(F)(F)F)C(F)(F)F`: the growth at 100 µM turned out to be 103% with NCI-H460, 89% with MCF7 [1] and 96% in the assay with SF-268 [2].
Turning to `O=c1[nH]cc(F)c(=O)[nH]1` [FLUOROURACIL], the GI50 in the assay with HOP-62 was 0.398 µM; with COLO 205, 0.158 µM; in the assay on SF-268 [13], 1.58 µM; in the assay with SF-539 it was 0.0631 µM; in the assay on SNB-75, 79.4 µM; with OVCAR-3, 0.0158 µM. In addition, the GI50 in the assay with A498 was 0.398 µM; in the assay with SN12C, 0.501 µM; with MCF7 [3], 0.0794 µM; in the assay on NCI/ADR-RES, 0.316 µM; in assay [4], 0.562 µM; in assay [5], 2 µM. The GI50 is 0.186 µM in assay [6]; 1.35 µM in assay [7]; 0.933 µM in assay [8]; 1.82 µM in assay [9]; 0.575 µM in assay [10]; 0.912 µM in assay [11]. The compound further had a GI50 in assay [12] of 1.38 µM.
`CCC(NC(=O)Nc1nnc[nH]1)(C(F)(F)F)C(F)(F)F`: the growth at 100 µM was 86% in the assay on NCI-H460, 102% in the assay with MCF7 [1] and 102% in the assay on SF-268 [2].
For the compound `CC(NC(=O)Nc1nnc[nH]1)(C(F)(F)F)C(F)(F)F`, the growth at 100 µM in the assay with NCI-H460 amounted to 111%; with MCF7 [1] it was 98%; in the assay with SF-268 [2], 111%.
With `CC(NC(=O)Nn1cnnc1)(C(F)(F)F)C(F)(F)F`, the figures for the growth at 100 µM with NCI-H460, with MCF7 [1] and in the assay with SF-268 [2] were 94%, 81% and 105%, respectively.
